Laboratory results taken from ChEMBL document CHEMBL1142492 (J Med Chem, 2008).

How the values were obtained:
[1] = biological target: CYP2D6 (Homo sapiens, UniProt P10635); test: Inhibition of human CYP2D6 at 10 uM; assay type: ADME
[2] = biological target: Serine/threonine-protein kinase ULK2 (Homo sapiens) (UniProt Q8IYT8); test: Inhibition of ULK2 at 3 uM
[3] = biological target: Serine/threonine-protein kinase 25 (Homo sapiens) (UniProt O00506); test: Inhibition of YSK1 at 3 uM
[4] = biological target: Protein kinase C eta type (Homo sapiens) (UniProt P24723); test: Inhibition of PRKCH at 3 uM
[5] = biological target: T1, CYP1A2 (Homo sapiens, UniProt P05177); test: Inhibition of human CYP1A2 at 10 uM; assay type: ADME
T1 sequence (P05177 whole entry): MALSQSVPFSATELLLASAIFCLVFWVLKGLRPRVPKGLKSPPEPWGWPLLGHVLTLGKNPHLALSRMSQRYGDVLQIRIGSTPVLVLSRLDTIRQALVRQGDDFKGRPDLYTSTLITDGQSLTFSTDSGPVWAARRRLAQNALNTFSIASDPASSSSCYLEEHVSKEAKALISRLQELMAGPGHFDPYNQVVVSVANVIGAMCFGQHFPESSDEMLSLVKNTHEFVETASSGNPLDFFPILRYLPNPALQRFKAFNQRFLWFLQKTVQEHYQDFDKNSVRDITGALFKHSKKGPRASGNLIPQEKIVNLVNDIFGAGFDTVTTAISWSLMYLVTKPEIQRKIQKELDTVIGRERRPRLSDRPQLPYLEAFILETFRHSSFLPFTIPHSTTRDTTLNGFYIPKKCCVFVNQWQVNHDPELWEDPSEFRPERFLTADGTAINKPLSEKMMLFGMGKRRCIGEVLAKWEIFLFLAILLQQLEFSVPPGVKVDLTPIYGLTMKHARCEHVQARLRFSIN

[6] = biological target: NUAK family SNF1-like kinase 1 (Homo sapiens) (UniProt O60285); test: Inhibition of ARK5 at 3 uM
[7] = test system: Tyrosine-protein kinase ABL1 (Homo sapiens), P00519 [T315I]; test: Inhibition of ABL1 T315I mutant at 3 uM
[8] = biological target: Platelet-derived growth factor receptor beta (Homo sapiens) (UniProt P09619); test: Inhibition of PDGFRB at 3 uM
[9] = test system: Proto-oncogene tyrosine-protein kinase receptor Ret (Homo sapiens), P07949 [V804L]; test: Inhibition of RET V804L mutant at 3 uM
[10] = Volume of distribution in Sprague-Dawley rat at 1 mg/kg, iv; details: in vivo
[11] = in vivo; details: Sprague-Dawley, rat, po, 2 mg/kg
[12] = test system: Tyrosine-protein kinase ABL1 (Homo sapiens), P00519 [Q252H]; test: Inhibition of ABL1 Q252H mutant at 3 uM
[13] = biological target: Epithelial discoidin domain-containing receptor 1 (Homo sapiens) (UniProt Q08345); test: Inhibition of DDR1 at 3 uM
[14] = biological target: Serine/threonine-protein kinase BRSK2 (Homo sapiens) (UniProt Q8IWQ3); test: Inhibition of BRSK2 at 3 uM
[15] = biological target: Dual specificity mitogen-activated protein kinase kinase 4 (Homo sapiens) (UniProt P45985); test: Inhibition of MEK4 at 3 uM
[16] = biological target: Mitogen-activated protein kinase kinase kinase 4 (Homo sapiens) (UniProt Q9Y6R4); test: Inhibition of MAP3K4 at 3 uM
[17] = species on record: Rattus norvegicus; details: 3 uM
[18] = biological target: Serine/threonine-protein kinase SIK2 (Homo sapiens) (UniProt Q9H0K1); test: Inhibition of SNF1LK2 at 3 uM
[19] = biological target: Phosphatidylinositol 4,5-bisphosphate 3-kinase catalytic subunit beta isoform (Homo sapiens) (UniProt P42338); test: Inhibition of PIK3CB at 3 uM
[20] = biological target: Mitogen-activated protein kinase 1 (Homo sapiens) (UniProt P28482); test: Inhibition of ERK2 at 3 uM
Procedure, shortened: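 Single-concentration kinase panel scoring: each value is the percentage of enzyme activity remaining relative to a DMSO-only control. An activity statistically indistinct from DMSO control was scored "no hit".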

[21] = species on record: Mus musculus; details: 3 uM
[22] = biological target: BDNF/NT-3 growth factors receptor (Homo sapiens) (UniProt Q16620); test: Inhibition of TRKB at 3 uM
[23] = biological target: Serine/threonine-protein kinase SIK1 (Homo sapiens) (UniProt P57059); test: Inhibition of SNF1LK at 3 uM
[24] = biological target: Mitogen-activated protein kinase 10 (Homo sapiens) (UniProt P53779); test: Inhibition of JNK3 at 3 uM
[25] = biological target: BMP-2-inducible protein kinase (Homo sapiens) (UniProt Q9NSY1); test: Inhibition of BIKE at 3 uM
[26] = biological target: Tyrosine-protein kinase SYK (Homo sapiens) (UniProt P43405); test: Inhibition of SYK at 3 uM
[27] = biological target: Mu-type opioid receptor (Homo sapiens) (UniProt P35372); test: Inhibition of human mu opioid receptor at 3 uM
Procedure, shortened: (§1)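 Counter-screen binding/enzyme panel at single 3 μM, n=2; results as percent inhibition. Species per target as listed (rat NMDA, GABAA sites; human receptors, transporters; rabbit ACE).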

[28] = biological target: Mitogen-activated protein kinase kinase kinase kinase 3 (Homo sapiens) (UniProt Q8IVH8); test: Inhibition of MAP4K3 at 3 uM
[29] = species on record: Homo sapiens; details: 3 uM
[30] = biological target: High affinity nerve growth factor receptor (Homo sapiens) (UniProt P04629); test: Inhibition of TRKA at 3 uM
[31] = test system: Mast/stem cell growth factor receptor Kit (Homo sapiens), P10721 [D816V]; test: Inhibition of KIT D816V mutant at 3 uM
[32] = biological target: Casein kinase I isoform epsilon (Homo sapiens) (UniProt P49674); test: Inhibition of CSNK1E at 3 uM
[33] = test system: Tyrosine-protein kinase ABL1 (Homo sapiens), P00519 [Y253F]; test: Inhibition of ABL1 Y253F mutant at 3 uM
[34] = species on record: Rattus norvegicus; details: 3 uM; remark: listed apart in the source
[35] = biological target: Cyclin-dependent kinase 15 (Homo sapiens) (UniProt Q96Q40); test: Inhibition of PFTAIRE2 at 3 uM
[36] = biological target: Adenosine receptor A1 (Homo sapiens) (UniProt P30542); test: Inhibition of human adenosine A1 receptor at 3 uM; procedure, shortened: as §1
[37] = biological target: CYP3A4 (Homo sapiens, UniProt P08684); test: Inhibition of human CYP3A4 at 10 uM; assay type: ADME
[38] = biological target: Serine/threonine-protein kinase D1 (Homo sapiens) (UniProt Q15139); test: Inhibition of PRKD1 at 3 uM
[39] = biological target: Citron Rho-interacting kinase (Homo sapiens) (UniProt O14578); test: Inhibition of CIT at 3 uM

Serine/threonine-protein kinase SIK2 (Homo sapiens), sequence (Q9H0K1 whole entry, looked up, canonical isoform): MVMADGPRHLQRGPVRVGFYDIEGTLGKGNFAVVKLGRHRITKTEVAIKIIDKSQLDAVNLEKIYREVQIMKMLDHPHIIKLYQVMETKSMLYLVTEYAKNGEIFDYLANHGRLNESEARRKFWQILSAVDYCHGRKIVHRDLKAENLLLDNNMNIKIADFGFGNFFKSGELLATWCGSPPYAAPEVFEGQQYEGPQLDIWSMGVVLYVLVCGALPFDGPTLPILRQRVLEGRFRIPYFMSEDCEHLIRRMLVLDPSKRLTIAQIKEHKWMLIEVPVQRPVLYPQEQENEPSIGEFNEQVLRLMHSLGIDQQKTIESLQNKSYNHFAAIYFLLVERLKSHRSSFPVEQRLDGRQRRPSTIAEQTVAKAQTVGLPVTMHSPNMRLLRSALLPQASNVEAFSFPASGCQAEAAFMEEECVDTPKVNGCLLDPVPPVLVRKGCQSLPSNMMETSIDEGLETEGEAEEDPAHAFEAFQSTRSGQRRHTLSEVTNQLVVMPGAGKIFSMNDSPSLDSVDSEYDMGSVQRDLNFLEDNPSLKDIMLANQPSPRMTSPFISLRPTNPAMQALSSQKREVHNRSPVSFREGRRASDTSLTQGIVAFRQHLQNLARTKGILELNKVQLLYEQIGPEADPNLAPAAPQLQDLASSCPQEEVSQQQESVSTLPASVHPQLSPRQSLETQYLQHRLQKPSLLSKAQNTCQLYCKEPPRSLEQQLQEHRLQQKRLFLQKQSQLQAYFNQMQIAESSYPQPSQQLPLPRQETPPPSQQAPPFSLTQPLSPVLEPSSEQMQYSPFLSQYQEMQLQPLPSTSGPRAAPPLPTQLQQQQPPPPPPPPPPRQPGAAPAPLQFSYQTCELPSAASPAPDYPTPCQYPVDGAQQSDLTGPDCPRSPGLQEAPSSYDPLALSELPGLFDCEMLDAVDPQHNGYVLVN
Serine/threonine-protein kinase BRSK2 (Homo sapiens), sequence (Q8IWQ3 whole entry): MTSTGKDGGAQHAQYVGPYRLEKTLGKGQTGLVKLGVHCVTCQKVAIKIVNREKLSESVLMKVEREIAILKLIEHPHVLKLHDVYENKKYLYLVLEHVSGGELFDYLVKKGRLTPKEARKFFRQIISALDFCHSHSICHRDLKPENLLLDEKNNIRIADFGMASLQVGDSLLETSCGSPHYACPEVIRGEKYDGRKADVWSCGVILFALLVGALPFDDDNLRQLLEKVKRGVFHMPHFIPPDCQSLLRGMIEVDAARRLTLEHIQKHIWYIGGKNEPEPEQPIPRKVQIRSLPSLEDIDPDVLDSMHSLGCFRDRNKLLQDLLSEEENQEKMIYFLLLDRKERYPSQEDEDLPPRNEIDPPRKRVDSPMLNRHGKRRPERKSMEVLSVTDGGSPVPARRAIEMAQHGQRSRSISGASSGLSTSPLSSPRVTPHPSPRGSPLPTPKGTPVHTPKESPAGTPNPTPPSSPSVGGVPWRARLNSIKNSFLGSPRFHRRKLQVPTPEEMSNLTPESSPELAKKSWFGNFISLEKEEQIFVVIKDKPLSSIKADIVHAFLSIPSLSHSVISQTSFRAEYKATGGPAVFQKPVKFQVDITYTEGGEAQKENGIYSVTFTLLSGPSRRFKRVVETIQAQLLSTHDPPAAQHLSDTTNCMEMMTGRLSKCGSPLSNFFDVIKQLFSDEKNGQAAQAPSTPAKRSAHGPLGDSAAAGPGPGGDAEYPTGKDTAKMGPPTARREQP
BDNF/NT-3 growth factors receptor (Homo sapiens), sequence (Q16620 32-822 limits assumed): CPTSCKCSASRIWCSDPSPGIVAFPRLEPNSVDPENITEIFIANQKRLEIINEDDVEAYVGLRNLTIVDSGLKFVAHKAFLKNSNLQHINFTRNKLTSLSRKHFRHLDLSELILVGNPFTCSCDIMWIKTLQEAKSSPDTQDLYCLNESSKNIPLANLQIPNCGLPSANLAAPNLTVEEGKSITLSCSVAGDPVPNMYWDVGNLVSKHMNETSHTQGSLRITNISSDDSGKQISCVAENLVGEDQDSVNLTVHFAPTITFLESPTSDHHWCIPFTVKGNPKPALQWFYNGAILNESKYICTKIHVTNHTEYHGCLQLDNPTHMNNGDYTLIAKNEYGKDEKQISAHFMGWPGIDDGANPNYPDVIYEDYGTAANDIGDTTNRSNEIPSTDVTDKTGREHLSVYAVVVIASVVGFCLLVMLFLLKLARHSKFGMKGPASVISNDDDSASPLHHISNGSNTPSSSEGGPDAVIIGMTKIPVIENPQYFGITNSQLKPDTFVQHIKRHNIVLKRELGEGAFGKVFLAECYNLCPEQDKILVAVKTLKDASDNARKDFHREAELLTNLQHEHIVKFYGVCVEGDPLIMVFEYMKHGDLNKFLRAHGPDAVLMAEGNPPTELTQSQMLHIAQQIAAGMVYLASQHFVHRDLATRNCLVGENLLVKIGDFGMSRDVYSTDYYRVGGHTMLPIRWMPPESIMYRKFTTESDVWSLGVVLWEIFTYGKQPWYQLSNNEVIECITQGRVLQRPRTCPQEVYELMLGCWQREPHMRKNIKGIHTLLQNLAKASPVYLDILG
Platelet-derived growth factor receptor beta (Homo sapiens), sequence (P09619 whole entry): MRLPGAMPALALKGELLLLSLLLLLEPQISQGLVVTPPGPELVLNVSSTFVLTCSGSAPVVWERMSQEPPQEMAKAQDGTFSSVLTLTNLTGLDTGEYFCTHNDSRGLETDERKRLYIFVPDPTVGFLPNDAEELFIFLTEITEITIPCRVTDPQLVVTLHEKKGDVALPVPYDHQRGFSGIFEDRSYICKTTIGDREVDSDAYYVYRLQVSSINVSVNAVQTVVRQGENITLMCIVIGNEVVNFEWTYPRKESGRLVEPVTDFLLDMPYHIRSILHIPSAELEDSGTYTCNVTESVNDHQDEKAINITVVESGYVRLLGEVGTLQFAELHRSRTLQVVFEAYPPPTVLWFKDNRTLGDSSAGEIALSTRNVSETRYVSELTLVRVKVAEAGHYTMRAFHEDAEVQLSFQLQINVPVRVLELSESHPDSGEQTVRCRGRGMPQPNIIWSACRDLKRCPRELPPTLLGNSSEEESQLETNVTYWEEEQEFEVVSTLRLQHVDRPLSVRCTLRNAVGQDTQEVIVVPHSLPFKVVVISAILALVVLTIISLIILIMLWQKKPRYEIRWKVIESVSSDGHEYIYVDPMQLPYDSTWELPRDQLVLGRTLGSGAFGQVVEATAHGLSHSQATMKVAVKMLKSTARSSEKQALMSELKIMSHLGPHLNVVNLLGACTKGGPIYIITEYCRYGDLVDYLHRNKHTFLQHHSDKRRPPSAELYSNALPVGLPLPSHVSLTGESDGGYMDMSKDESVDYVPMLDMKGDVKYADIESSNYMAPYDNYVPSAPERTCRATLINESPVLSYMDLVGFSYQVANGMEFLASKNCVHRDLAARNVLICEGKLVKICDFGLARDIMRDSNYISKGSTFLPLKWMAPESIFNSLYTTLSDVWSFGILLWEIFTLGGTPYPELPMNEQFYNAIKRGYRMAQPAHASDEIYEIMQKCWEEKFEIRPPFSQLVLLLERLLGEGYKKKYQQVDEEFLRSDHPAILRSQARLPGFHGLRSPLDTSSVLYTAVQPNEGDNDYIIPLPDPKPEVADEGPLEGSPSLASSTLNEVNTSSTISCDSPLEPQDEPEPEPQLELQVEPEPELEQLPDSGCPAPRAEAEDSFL
Protein kinase C eta type (Homo sapiens), sequence (P24723 whole entry): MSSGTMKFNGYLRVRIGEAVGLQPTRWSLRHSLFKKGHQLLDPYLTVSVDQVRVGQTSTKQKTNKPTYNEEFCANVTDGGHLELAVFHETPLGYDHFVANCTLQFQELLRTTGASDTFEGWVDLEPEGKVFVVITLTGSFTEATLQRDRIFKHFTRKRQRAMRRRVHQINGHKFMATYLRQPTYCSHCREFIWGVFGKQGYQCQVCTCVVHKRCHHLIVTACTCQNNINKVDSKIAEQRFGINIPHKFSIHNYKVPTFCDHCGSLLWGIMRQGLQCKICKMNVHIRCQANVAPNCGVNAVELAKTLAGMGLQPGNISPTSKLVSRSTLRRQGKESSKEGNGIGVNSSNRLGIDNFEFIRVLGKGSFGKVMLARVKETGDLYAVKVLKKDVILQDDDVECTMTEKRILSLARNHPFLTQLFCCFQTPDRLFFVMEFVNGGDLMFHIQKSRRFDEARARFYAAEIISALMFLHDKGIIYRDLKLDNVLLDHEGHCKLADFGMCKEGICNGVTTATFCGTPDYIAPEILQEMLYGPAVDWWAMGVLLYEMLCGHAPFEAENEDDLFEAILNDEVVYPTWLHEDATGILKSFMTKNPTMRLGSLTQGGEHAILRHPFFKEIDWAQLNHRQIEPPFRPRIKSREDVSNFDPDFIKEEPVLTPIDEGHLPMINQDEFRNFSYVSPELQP
CYP2D6, sequence (P10635 whole entry): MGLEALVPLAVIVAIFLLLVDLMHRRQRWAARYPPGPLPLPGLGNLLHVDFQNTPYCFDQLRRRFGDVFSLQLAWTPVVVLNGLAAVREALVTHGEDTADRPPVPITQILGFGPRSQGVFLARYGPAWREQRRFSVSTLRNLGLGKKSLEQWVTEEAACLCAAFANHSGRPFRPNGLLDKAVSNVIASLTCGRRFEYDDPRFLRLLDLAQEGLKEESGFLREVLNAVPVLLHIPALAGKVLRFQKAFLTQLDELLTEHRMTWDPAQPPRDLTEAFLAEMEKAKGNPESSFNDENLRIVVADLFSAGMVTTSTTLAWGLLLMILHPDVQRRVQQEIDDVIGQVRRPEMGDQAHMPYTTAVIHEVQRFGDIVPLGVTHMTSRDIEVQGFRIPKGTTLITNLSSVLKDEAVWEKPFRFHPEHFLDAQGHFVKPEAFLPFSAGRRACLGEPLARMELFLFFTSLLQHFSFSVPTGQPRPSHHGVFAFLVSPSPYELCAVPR
Adenosine receptor A1 (Homo sapiens), sequence (P30542 whole entry): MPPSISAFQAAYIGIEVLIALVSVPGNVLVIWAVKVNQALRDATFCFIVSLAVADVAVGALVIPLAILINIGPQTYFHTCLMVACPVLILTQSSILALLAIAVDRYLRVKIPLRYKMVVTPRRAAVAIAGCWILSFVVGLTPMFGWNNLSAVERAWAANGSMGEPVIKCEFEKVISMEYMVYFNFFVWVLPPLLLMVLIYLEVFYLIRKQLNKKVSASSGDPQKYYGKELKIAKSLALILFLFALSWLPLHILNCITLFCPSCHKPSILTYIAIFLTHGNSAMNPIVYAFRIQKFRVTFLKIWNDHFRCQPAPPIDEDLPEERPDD

With `CN(C)CCOc1cc(-c2cn[nH]c2)ccc1NC(=O)C1COc2ccccc2O1` (centres undefined) [SR-3677] the inhibition at 10 µM [1] was 75%, the inhibition [2] was < 10% and the inhibition [3] was < 10%. For the same compound, the inhibition [4] was < 10%, the inhibition at 10 µM [5] was 46% and the inhibition [6] was < 10%. For the same compound, the inhibition [7] was < 10%, the inhibition [8] was < 10% and the inhibition [9] was < 10%. For the same compound, the Vd [10] was 3 L/kg, the Cmax [11] was 50 nM and the inhibition [12] was < 10%. The inhibition [13] was < 10%, the inhibition [14] was < 10% and the inhibition [15] was < 10%. For the same compound, the inhibition [16] was < 10%, the inhibition [17] was -1% and the inhibition [18] was < 10%. The inhibition [19] was < 10%, the inhibition [20] was < 10% and the inhibition [21] was -2%. For the same compound, the inhibition [22] was < 10%, the inhibition [23] was < 10% and the inhibition [24] was < 10%. The inhibition [25] was < 10%, the inhibition [26] was < 10% and the inhibition [27] was 5%. For the same compound, the inhibition [28] was < 10%, the inhibition [29] was 4% and the inhibition [30] was < 10%. For the same compound, the inhibition [31] was < 10%, the inhibition [32] was < 10% and the inhibition [33] was < 10%. For the same compound, the inhibition [34] was 14%, the inhibition [35] was < 10% and the inhibition [36] was -4%. The inhibition at 10 µM [37] was 0%, the inhibition [38] was < 10% and the inhibition [39] was < 10%.
